From PubChem BioAssay
A selection: hits, their analogues and other compounds. The true share with any hit is near 2.3%.
NPY Y2 blocker: antagonists of human neuropeptide Y receptor Y2; P49146; NPY-Y2 expressing cells, antagonist mode; inhibition, % at 2.7 µM; actives 0.99% (n = 140,000); AID 793; in the data active = inhibition above about 17%;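 note: 0% = vehicle with agonist challenge and 100% = reference antagonist with challenge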
NPY Y1 blocker: blocks the human neuropeptide Y Y1 receptor | P25929 | HEK293-CNG Y1 cells, membrane potential fluorescence; NPY at EC95, then isoproterenol | inhibition, % at 3.6 µM | actives 1% (n = 200,000) | AID 1040;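 active = inhibition above the campaign mean inhibition of all tested compounds plus 3 SD, cut at about 20% in these data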;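 note: 0% = DMSO wells given NPY plus isoproterenol and 100% = isoproterenol alone without NPY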
Target sequence (P25929 whole entry, looked up): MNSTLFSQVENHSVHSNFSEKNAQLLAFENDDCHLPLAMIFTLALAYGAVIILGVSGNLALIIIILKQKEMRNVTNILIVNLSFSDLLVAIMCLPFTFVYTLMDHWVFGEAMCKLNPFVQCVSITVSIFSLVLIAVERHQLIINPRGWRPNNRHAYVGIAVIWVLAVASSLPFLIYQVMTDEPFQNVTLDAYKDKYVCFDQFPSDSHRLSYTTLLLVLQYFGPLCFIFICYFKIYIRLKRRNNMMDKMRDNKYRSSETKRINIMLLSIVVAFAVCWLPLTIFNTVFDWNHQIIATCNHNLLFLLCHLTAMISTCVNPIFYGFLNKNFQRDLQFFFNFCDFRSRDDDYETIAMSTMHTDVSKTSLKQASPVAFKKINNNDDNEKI
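Material: HEK293 Y1/CNG channel cell line; also added: NPY (25 nM), isoproterenol (1 µM), Ro 20-1724 (25 µM); doses: one concentration, 3.6 µM, in 0.4% DMSO; schedule: compound incubation 1 h at room temperature, readout 45 min post-stimulation; technique: membrane potential fluorescence; measure: fluorescence ratio normalized to % inhibition between controls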
NPY1 pot ag: potentiators or agonists of human neuropeptide Y receptor Y1 | P25929 | NPY-Y1 expressing cells, potentiator/agonist activation | activation, % at 3.6 µM | actives 0.37% (n = 220,000) | AID 1304; in the data active = activation above about 33%, passing the limit was not always enough;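 note: cells stimulated with NPY at EC10 then isoproterenol at EC100; 0% = low agonist plus stimulus and 100% = saturating agonist plus stimulus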
m-calpain inh: inhibitors of pig calpain II; purified calpain II, fluorogenic peptide substrate, 30 min; inhibition, % at 16 µM; actives 0.37% (n = 220,000); AID 1236;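 active = inhibition above about 50%, limit read from the data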
NPY2 pot ag: human NPY-Y2 potentiation or agonism, primary screen; P49146; cells expressing NPY-Y2, potentiator/agonist read-out; activation, % at 3.6 µM; actives 0.45% (n = 220,000); AID 1359; in the data active = activation above about 27%;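 note: cells stimulated with NPY near EC25 plus isoproterenol at EC100; 0% = vehicle plus submaximal agonist and 100% = vehicle plus saturating agonist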
Tb hexokinase: T. brucei hexokinase 1 inhibition; actives 0.11% (n = 220,000); AID 1430; inhibition, % at 10 µM; recombinant TbHK1, G6PDH-coupled NADH A340;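 active = inhibition of 50% or more in the single-dose primary screen; inactive = inhibition below 50%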
An asterisk follows results filed as active; · = no result given.

SMILES | NPY Y2 blocker | NPY Y1 blocker | NPY1 pot ag | m-calpain inh | NPY2 pot ag | Tb hexokinase
COc1ccc(Nc2c([N+](=O)[O-])ccc3c2=NC2(CCCCC2)N=3)cc1 | · | -14.9 | 43.7* | 22.2 | 37.9* | -9.9
CC(CCc1ccccc1)NCC(O)COc1ccccc1 (configuration not stated) | · | -10.1 | 104.0* | -15.1 | 99.5* | 6.6
CS(=O)(=O)c1sc(C#N)c2c1C(=O)CC(c1ccccc1)C2 (configuration not stated) | · | · | 12.9 | -7.2 | 3.1 | -7.0
Nc1ccc2c(c1)N1CCN=C1S2 | 4.3 | -5.1 | -3.6 | 8.0 | -8.9 | -4.6
COCCn1c(=NC(=O)c2ccc(S(=O)(=O)N3CCc4ccccc4C3)cc2)sc2cc(OC)ccc21 | 1.6 | 3.9 | -9.2 | -109.1 | -2.2 | -22.9
Cc1cnc(C(=O)Nc2ccccc2-c2ccc(C)o2)cn1 | 2.9 | 4.0 | 100.5* | -11.8 | 55.8* | -3.4
CC(=O)Nc1ccc(Nc2ccc(S(=O)(=O)C(F)(F)F)cc2[N+](=O)[O-])cc1 | -1.4 | -1.7 | 4.1 | 55.3* | 25.5 | -3.5
CC(=O)NNC(=O)CCC(=O)Nc1ccccc1 | 2.7 | -1.2 | -1.0 | -18.6 | 0.4 | 4.6
CCC(C)(C)NC(=O)C(c1ccccc1F)N(Cc1ccco1)C(=O)Cn1nnc2ccccc21 (configuration not stated) | 72.5* | 96.3* | -135.5 | 26.6 | -120.6 | -2.2
CCN(c1ccccc1)S(=O)(=O)c1ccc(C(=O)Oc2ccc(C(C)=O)cc2)cc1 | 1.4 | 9.5 | -14.1 | -9.2 | 0.5 | 15.0
Cc1ccc(NC(=O)C2CCN(S(=O)(=O)c3ccc(F)cc3)CC2)cc1 | 2.1 | -2.2 | 112.6* | -44.3 | 104.6* | -4.6
CC1CCC(C(C)C)C(OCC(O)CNC(C)(C)C)C1 (configuration not stated) | · | -6.3 | 105.8* | -23.9 | 99.4* | 8.6
O=C(CC1C(=O)N(c2ccc(Cl)cc2)C(=S)N1CCc1ccncc1)Nc1ccc(F)cc1 (configuration not stated) | -2.5 | -7.6 | 60.9* | -3.9 | 52.2* | 3.3
CO/N=C/c1cccn1-c1nccc(N(C)C)c1C#N | · | 5.8 | -6.0 | 16.0 | 0.8 | -14.7
CC1(C)C(C=C(Cl)Cl)C1C(=O)Nc1ccc([N+](=O)[O-])cc1 (configuration not stated) | -2.0 | -5.2 | 26.0 | 52.7* | 21.5 | 15.0
CN(C(=O)COC(=O)c1ccc([N+](=O)[O-])cc1N)c1ccccc1 | · | -1.9 | -5.8 | -48.6 | 1.9 | -6.1
CNC(=S)N(CCc1c(C)[nH]c2ccc(Cl)cc12)Cc1cccs1 | · | -12.0 | 49.2* | 13.5 | 44.0* | -3.0
COc1ccc(NC(=S)NCc2ccc(S(N)(=O)=O)cc2)c(OC)c1 | 2.3 | 2.9 | 17.4 | 4.1 | 8.2 | -5.8
O=C(Cn1c(C(=O)N2CCc3ccccc3C2)cc2sccc21)c1ccccc1 | 7.0 | 4.3 | -3.1 | 2.9 | 3.7 | 5.6
Nc1c(C(=O)NCCN2CCOCC2)c2nc3ccccc3nc2n1-c1ccc2c(c1)OCO2 | -1.5 | -3.9 | -15.7 | -78.3 | 20.8 | -19.4
O=S(=O)(Nc1nc(-c2sccc2Cl)cs1)c1cc(Cl)ccc1Cl | 7.5 | 6.5 | -32.1 | 54.1* | -23.0 | 28.6
CC(C)(C)NC(=O)c1ccc2nsnc2c1 | 2.6 | 1.6 | -5.1 | -2.1 | 5.1 | -5.1
COc1ccc(C(O)P(=O)(OC(C)C)OC(C)C)c(OC)c1 (configuration not stated) | · | · | 10.0 | 5.9 | -0.9 | -6.3
COc1ccc(-c2cc(C(=O)Nc3nc4c(C)cccc4s3)c3ccccc3n2)cc1OC | 44.6* | 47.1* | -84.8 | -97.8 | -32.7 | -24.9
COc1ccc(N(CC(=O)NCc2ccc(C)cc2)S(=O)(=O)c2c(C)nn(C)c2C)cc1 | 0.0 | 0.2 | -13.1 | 3.4 | 3.6 | 3.8
CCC(C)(C)NC(=O)C(c1ccccc1F)N(Cc1ccco1)C(=O)c1csnn1 (configuration not stated) | 1.4 | 4.0 | 2.7 | -10.5 | -2.4 | 0.3
Nc1nonc1C(=O)NCCNCc1cc(Br)ccc1OCc1ccccc1F | 43.1* | 44.2* | -52.1 | 75.1* | -20.7 | 4.8
O=C(NCCc1csc(-c2cccnc2)n1)c1ccc(Br)o1 | 5.7 | 9.4 | 13.0 | 99.0* | 3.6 | 2.7
CC(C)(C)c1ccc(C(=O)Nc2cccc([N+](=O)[O-])c2)cc1 | -1.1 | 1.4 | 10.8 | 50.4* | -2.1 | -0.6
